Our source for the inhibition of growth and IC50 values is ChEMBL document CHEMBL1938319, “Design, synthesis, and in vitro antiproliferative activity of novel Dasatinib derivatives” (Bioorg Med Chem Lett, 2012).

Assay [1] concerns K562. Kind of assay: Growth inhibition of human K562 cells at 10 uM after 72 hrs by WST-8 reagent based MTT assay. It counts as functional. The conditions noted are these: K562, 72 h, read-out: GI. In short, it runs like this:
(§1)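 Single-concentration screen at 10 μM on K562 or U937 cells in RPMI1640 with 10% FBS, 5.0 × 10³ cells/well, settled 4 h, then 72 h exposure at 37 °C, 5% CO₂. WST-8/1-methoxyphenazinium reagent added for 1.5 h. A450 read with 650 nm correction. Growth given as % absorbance relative to vehicle control, averaged over three independent experiments.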
(In general: Formazan colour is commonly taken as a measure of viable cells.)

In assay [2] the test system is U-937. Kind of assay: Cytotoxicity against human U937 cells after 72 hrs by WST-8 reagent based MTT assay. Format: functional, cell-based. The conditions noted are these: U-937, 72 h. In short, it runs like this: (§2)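 K562 or U937 cells in RPMI1640 with 10% FBS, 5.0 × 10³ cells/well, settled 4 h at 37 °C, 5% CO₂. Exposed to compound for 72 h. Medium removed, then WST-8 reagent (5 mM WST-8, 0.2 mM 1-methoxyphenazinium salt, 150 mM NaCl) added for 1.5 h at 37 °C. Absorbance read at 450 nm, corrected at 650 nm, as % of vehicle control. IC50 from concentration–response curve fitting. Three independent experiments averaged.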

The test system of assay [3] is U-937. Kind of assay: Growth inhibition of human U937 cells at 10 uM after 72 hrs by WST-8 reagent based MTT assay. It counts as functional. The conditions noted are these: U-937, 72 h, read-out: GI. In short, it runs like this:
as §1

Assay [4] relates to K562. The experiment in a line: Cytotoxicity against human K562 cells after 72 hrs by WST-8 reagent based MTT assay. It counts as functional, cell-based. The conditions noted are these: K562, 72 h. In short, it runs like this: as §2

SMILES strings stand for the structures.

`COc1cc2c(Nc3ccc4sc(C(=O)Nc5c(C)cccc5Cl)cc4c3)ncnc2cc1OCCCN1CCOCC1`: the inhibition of growth at 10 µM in the assay with K562 [1] came to 9.99%; in the assay with U-937 [3], 56.2%. Moreover, the IC50 with U-937 [2] is 9.09 µM.

For the molecule `Cc1nc(Nc2ncc(C(=O)Nc3c(C)cccc3Cl)s2)cc(N2CCN(CCO)CC2)n1` [DASATINIB], the inhibition of growth at 10 µM amounted to 37.4% with K562 [1] and 37.2% with U-937 [3]. The IC50 in the assay with U-937 [2] worked out at 13.6 µM; in the assay on K562 [4], 12.8 µM.

For the molecule `Cc1nc(Nc2ccc3sc(C(=O)Nc4c(C)cccc4Cl)cc3c2)cc(N2CCN(C)CC2)n1`, the inhibition of growth at 10 µM with K562 [1] came out at 32.4%; in the assay on U-937 [3], 40.6%. Besides, the results for the IC50 in the assay with U-937 [2] and in the assay on K562 [4] were 15 µM and 17 µM, respectively.

Consider `COc1cc2c(Nc3ccc4sc(C(=O)Nc5c(C)cccc5Cl)cc4c3)ncnc2cc1OCCCN1CCCCC1C` (stereo not drawn), for which the values for the inhibition of growth at 10 µM in the assay with K562 [1] and with U-937 [3] were 84.2% and 80.2%, respectively. For the same molecule, the figures for the IC50 with U-937 [2] and in the assay with K562 [4] were 3.45 µM and 2.15 µM, respectively.

`CCN(CCO)CCCOc1cc2ncnc(Nc3ccc4sc(C(=O)Nc5c(C)cccc5Cl)cc4c3)c2cc1OC`: the inhibition of growth at 10 µM is 59.8% with K562 [1] and 76.9% in the assay with U-937 [3]. The results for the IC50 with U-937 [2] and in the assay with K562 [4] were 4.25 µM and 8.97 µM, respectively.

As to `COc1cc2c(Nc3ccc4sc(C(=O)Nc5c(C)cccc5Cl)cc4c3)ncnc2cc1OCCCN1CCCCC1`, the inhibition of growth at 10 µM in the assay with K562 [1] worked out at 71.8%; in the assay on U-937 [3], 75.7%. In addition, the IC50 with U-937 [2] stood at 4.34 µM; with K562 [4] it was 4.01 µM.

As to `Cc1nc(Nc2ccc3sc(C(=O)Nc4c(C)cccc4Cl)cc3c2)cc(N2CCOCC2)n1`, the inhibition of growth at 10 µM in the assay with K562 [1] worked out at 13.9%; in the assay on U-937 [3] it was 8.37%.

Regarding `Cc1nc(Nc2ccc3sc(C(=O)Nc4c(C)cccc4Cl)cc3c2)cc(N2CCN(CCO)CC2)n1`, the inhibition of growth at 10 µM in the assay with K562 [1] was determined as 27.8%; in the assay with U-937 [3], 37.1%. Besides, the IC50 in the assay with U-937 [2] turned out to be 13.7 µM; with K562 [4] it was 21.9 µM.

As for `Cc1nc(Nc2ccc3sc(C(=O)Nc4c(C)cccc4Cl)cc3c2)cc(N2CCCCC2)n1`, the inhibition of growth at 10 µM with K562 [1] was determined as 8.78%; in the assay on U-937 [3], 20.6%. In addition, in the assay with U-937 [2], inhibition was half-maximal at 20 µM (IC50).

As for `CCN1CCN(c2cc(Nc3ccc4sc(C(=O)Nc5c(C)cccc5Cl)cc4c3)nc(C)n2)CC1`, the inhibition of growth at 10 µM worked out at 33.9% in the assay with K562 [1] and 46.5% in the assay with U-937 [3]. For the same molecule, the IC50 was 13.1 µM in the assay with U-937 [2] and 16.9 µM in the assay on K562 [4].

For `COc1cc2c(Nc3ccc4sc(C(=O)Nc5c(C)cccc5Cl)cc4c3)ncnc2cc1OCCCN1CCN(C)CC1`, the values for the inhibition of growth at 10 µM with K562 [1] and with U-937 [3] were 51.2% and 76%, respectively. Moreover, the IC50 is 3.48 µM in the assay with U-937 [2] and 9.88 µM in the assay with K562 [4].

Turning to `Cc1nc(Nc2ccc3sc(C(=O)Nc4c(C)cccc4Cl)cc3c2)cc(N2CCC(C)CC2)n1`, the inhibition of growth at 10 µM in the assay on K562 [1] is 20.5%; in the assay with U-937 [3], 24.6%. Moreover, the IC50 stood at 20.6 µM with U-937 [2] and 22.2 µM with K562 [4].

As for `CCN(CC)CCCOc1cc2ncnc(Nc3ccc4sc(C(=O)Nc5c(C)cccc5Cl)cc4c3)c2cc1OC`, the inhibition of growth at 10 µM in the assay on K562 [1] was found to be 72.5%; with U-937 [3], 78%. For the same molecule, the IC50 with U-937 [2] came to 4.01 µM; in the assay on K562 [4] it was 3.55 µM.

As usually defined, the IC50 is the concentration that gives 50% inhibition.
